Assay results reported in ChEMBL document CHEMBL2057141, “Imidazolopiperazines: lead optimization of the second-generation antimalarial agents” (J Med Chem, 2012).

Experiments:
Mus musculus [1] = experiment: AUC (0 to 24 hrs) in Balb/c mouse at 5 mg/kg, iv; format: ADME, organism-based, Plasma; parameters: time < 24 hr, dose 5 mg/kg, route intravenous; conditions: in vivo
In short: (§1)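 Male Balb/c mice (n = 3 per group). Compound as a 2.5 mg/mL solution in PEG300/D5W 3:1, filtered. Given by lateral tail vein at 5 mg/kg (2 mL/kg) or orally at 20 mg/kg (8 mL/kg). Six serial 50 μL retro-orbital blood samples to 24 h, heparinized plasma. Plasma extracted with acetonitrile:methanol 3:1 with internal standard, LC-MS/MS. Noncompartmental analysis; F = AUCpo×dose_iv/AUCiv×dose_po.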

[2] = Clearance in Balb/c mouse plasma at 5 mg/kg, iv; format: ADME, organism-based; parameters: dose 5 mg/kg, route intravenous; in short: as §1
[3] = Cmax in Wistar rat at 10 mg/kg, po; format: ADME, organism-based; parameters: dose 10 mg/kg, route oral; conditions: Wistar, in vivo
In short: (§2)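 Rat snapshot PK: two Wistar rats dosed orally at 10 mg/kg, formulated at 2.5 mg/mL in 75% PEG300/25% D5W. Blood (100 μL) taken at 0.5, 1, 3 and 5 h post dose. Plasma pooled by sampling time, then analysed by LC-MS/MS.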

[4] = Half life in Balb/c mouse at 5 mg/kg, iv; format: ADME, organism-based; parameters: dose 5 mg/kg, route intravenous; conditions: in vivo; in short: as §1
Plasmodium berghei [5] = experiment: Antimalarial activity against Plasmodium berghei ANKA expressing GFP infected in NMRI mouse assessed as increase of mouse survival at 30 mg/kg, po administered 24 hrs post infection qd for 3 days (reference value: 6 to 7 days); format: functional
[6] = Permeability of the compound by PAMPA; format: ADME
In short: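 PAMPA in 96-well filter plates. Permeated compound quantified by UV absorbance at 260–290 nm. Reported as percentage absorbed.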

[7] = target: Voltage-gated inwardly rectifying potassium channel KCNH2 (Homo sapiens, UniProt Q12809); experiment: Inhibition of human ERG channel expressed in CHO cells by patch clamp assay; format: cell-based
Mus musculus [8] = experiment: Oral bioavailability in Balb/c mouse at 20 mg/kg; format: ADME, organism-based; conditions: in vivo; in short: as §1
[9] = Metabolic stability in mouse liver microsomes assessed as hepatic extraction ratio by LC/MS/MS analysis in presence of CYP; format: ADME, Microsome
In short: (§3)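 Liver microsomes (human, mouse, rat). Compound depletion followed by LC/MS/MS. Loss of parent used to derive in vitro half-life and hepatic extraction ratio.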

Plasmodium falciparum [10] = experiment: Antimalarial activity against Plasmodium falciparum 3D7 after 72 hrs by SYBR green fluorescence assay; format: functional, organism-based; conditions: 3D7, 72 h
In short: (§4)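 P. falciparum grown in O+ erythrocytes, screened in medium without human serum plus 0.5% Albumax II. Twelve-point half-log dilutions up to 10 μM final. 0.3% parasitemia, 2.5% hematocrit; 72 h at 37 °C under low-oxygen gas. Lysis buffer with SYBR Green added, 24 h at 25 °C, fluorescence read at 485/530 nm.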

Plasmodium falciparum [11] = experiment: Antimalarial activity against Plasmodium falciparum W2 after 72 hrs by SYBR green fluorescence assay; format: functional, organism-based; conditions: W2, 72 h; in short: as §4
[12] = Metabolic stability in human liver microsomes assessed as hepatic extraction ratio by LC/MS/MS analysis in presence of CYP; format: ADME, Microsome; in short: as §3
[13] = Apparent permeability across basolateral to apical side in human Caco2 cells by LC/MS analysis; format: ADME, cell-based; conditions: Caco-2
In short: (§5)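 Caco-2 monolayers in 96-well format. Compound measured in apical and basolateral chambers by LC/MS, giving Papp in the A–B and B–A directions. Values reported in cm/s × 10⁶.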

[14] = Half life in Balb/c mouse at 20 mg/kg, po; format: ADME, organism-based; parameters: dose 20 mg/kg, route oral; conditions: in vivo; in short: as §1
Plasmodium berghei [15] = experiment: Antimalarial activity against Plasmodium berghei ANKA expressing GFP infected in NMRI mouse assessed as increase of mouse survival at 100 mg/kg, po administered 24 hrs post infection (reference value: 6 to 7 days); format: functional
Plasmodium berghei [16] = experiment: Antimalarial activity against Plasmodium berghei ANKA expressing GFP infected in NMRI mouse assessed as reduction of parasite level in blood at 100 mg/kg, po administered 24 hrs post infection measured after 72 hrs post infection by flow cytometry; format: functional; parameters: scale not given: the % may be the effect or the level left
In short: (§6)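 Female NMRI mice (20–22 g, n=3) are infected i.v. with 2×10^7 P. berghei GFP ANKA-infected erythrocytes. Oral compound in 75% PEG300/25% D5W is given at 10 mL/kg, once at 24 h or daily at 24/48/72 h post-infection. Parasitemia is read by flow cytometry at 72 h (single dose) or 96 h (triple dose). Activity is % reduction of mean parasitemia versus untreated controls.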

Rattus norvegicus = experiment: Dose normalized AUC (0 to 5 hrs) in Wistar rat at 10 mg/kg, po; format: ADME, organism-based; parameters: dose 10 mg/kg, route oral; conditions: in vivo; in short: as §2
[17] = Volume of distribution in Balb/c mouse at 5 mg/kg, iv; format: ADME, organism-based; parameters: dose 5 mg/kg, route intravenous; conditions: in vivo; in short: as §1
[18] = Tmax in Balb/c mouse at 20 mg/kg, po; format: ADME, organism-based; parameters: dose 20 mg/kg, route oral; conditions: in vivo; in short: as §1
[19] = Metabolic stability in rat liver microsomes assessed as hepatic extraction ratio by LC/MS/MS analysis in presence of CYP; format: ADME, Microsome; in short: as §3
Plasmodium berghei [20] = experiment: Antimalarial activity against Plasmodium berghei ANKA expressing GFP infected in NMRI mouse assessed as reduction of parasite level in blood at 30 mg/kg, po administered 24 hrs post infection qd for 3 days measured after 96 hrs post infection by flow cytometry; format: functional; parameters: scale not given: the % may be the effect or the level left; in short: as §6
[21] = Apparent permeability across apical to basolateral side in human Caco2 cells by LC/MS analysis; format: ADME, cell-based; conditions: Caco-2; in short: as §5
Plasmodium berghei [22] = experiment: Antimalarial activity against Plasmodium berghei ANKA expressing GFP infected in NMRI mouse assessed as reduction of parasite level in blood at 30 mg/kg, po administered 24 hrs post infection measured after 72 hrs post infection by flow cytometry; format: functional; parameters: scale not given: the % may be the effect or the level left; in short: as §6
Plasmodium berghei [23] = experiment: Antimalarial activity against Plasmodium berghei ANKA expressing GFP infected in NMRI mouse assessed as increase of mouse survival at 30 mg/kg, po administered 24 hrs post infection (reference value: 6 to 7 days); format: functional
[24] = AUC (0 to 5 hrs) in Wistar rat at 10 mg/kg, po; format: ADME, organism-based; parameters: dose 10 mg/kg, route oral; conditions: plasma
Mus musculus [25] = experiment: AUC (0 to 24 hrs) in Balb/c mouse at 20 mg/kg, po; format: ADME, organism-based, Plasma; parameters: time < 24 hr, dose 20 mg/kg, route oral; conditions: in vivo; in short: as §1
[26] = Cmax in Balb/c mouse at 20 mg/kg, po; format: ADME, organism-based; parameters: dose 20 mg/kg, route oral; conditions: in vivo; in short: as §1

Chain of Voltage-gated inwardly rectifying potassium channel KCNH2 (Q12809 whole entry): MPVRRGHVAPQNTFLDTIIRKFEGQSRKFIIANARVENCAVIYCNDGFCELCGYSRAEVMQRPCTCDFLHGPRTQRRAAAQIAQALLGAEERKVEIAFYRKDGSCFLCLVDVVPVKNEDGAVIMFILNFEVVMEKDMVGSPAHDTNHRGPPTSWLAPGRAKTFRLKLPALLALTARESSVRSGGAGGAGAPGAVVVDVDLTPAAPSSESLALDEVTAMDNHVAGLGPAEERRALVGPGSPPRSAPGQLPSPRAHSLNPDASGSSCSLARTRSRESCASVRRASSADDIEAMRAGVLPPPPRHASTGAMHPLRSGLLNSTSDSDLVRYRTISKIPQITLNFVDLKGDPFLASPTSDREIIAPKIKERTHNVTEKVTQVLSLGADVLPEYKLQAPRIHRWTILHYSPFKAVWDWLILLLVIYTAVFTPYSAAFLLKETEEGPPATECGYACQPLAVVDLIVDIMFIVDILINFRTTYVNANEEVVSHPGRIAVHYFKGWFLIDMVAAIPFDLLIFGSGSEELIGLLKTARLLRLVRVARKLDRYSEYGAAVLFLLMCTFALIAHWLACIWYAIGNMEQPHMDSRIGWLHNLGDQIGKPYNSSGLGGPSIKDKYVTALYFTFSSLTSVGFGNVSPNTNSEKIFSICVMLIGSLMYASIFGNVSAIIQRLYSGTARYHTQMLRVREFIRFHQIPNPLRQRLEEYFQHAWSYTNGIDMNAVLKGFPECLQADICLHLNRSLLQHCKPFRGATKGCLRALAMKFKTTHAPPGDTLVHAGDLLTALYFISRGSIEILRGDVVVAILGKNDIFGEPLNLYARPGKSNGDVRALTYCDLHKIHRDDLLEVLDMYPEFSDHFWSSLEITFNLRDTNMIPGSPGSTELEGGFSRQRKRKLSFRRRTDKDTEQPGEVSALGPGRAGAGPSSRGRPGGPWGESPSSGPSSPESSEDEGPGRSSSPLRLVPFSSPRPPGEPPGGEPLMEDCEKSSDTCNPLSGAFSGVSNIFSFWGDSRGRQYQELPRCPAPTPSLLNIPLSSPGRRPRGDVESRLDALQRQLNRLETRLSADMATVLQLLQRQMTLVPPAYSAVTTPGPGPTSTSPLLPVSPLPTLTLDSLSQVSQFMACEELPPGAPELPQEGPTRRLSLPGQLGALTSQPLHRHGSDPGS

Q: Which AUC (Mus musculus [1]) does the source give for `CC1(C)c2nc(-c3ccc(F)cc3)c(Nc3ccc(F)c(F)c3)n2CCN1C(=O)CN` here?
A: Its AUC is 7.062 µM·h.

Q: And the clearance [2]?
A: Its clearance is 27.5 mL/min/kg.

Q: And the Cmax [3]?
A: Its Cmax is 96.7 nM.

Q: What about the half-life [4] of the same compound?
A: The half-life was 5.5 h.

Q: What about the Survival (Plasmodium berghei [5]) of the same compound?
A: Its Survival is 17 days.

Q: And the permeability [6]?
A: Its permeability is 51.5%.

Q: What about the IC50 [7] of the same compound?
A: The IC50 was greater than 30000 nM.

Q: And the F (Mus musculus [8])?
A: The F was 75%.

Q: What about the hepatic extraction ratio [9] of the same compound?
A: The hepatic extraction ratio was 0.46.

Q: And the EC50 (Plasmodium falciparum [10])?
A: The EC50 was 4 nM.

Q: What about the EC50 (Plasmodium falciparum [11]) of the same compound?
A: Its EC50 is 5 nM.

Q: What about the hepatic extraction ratio [12] of the same compound?
A: The hepatic extraction ratio was 0.53.

Q: What about the Papp B→A [13] of the same compound?
A: Its Papp B→A is 1.3 ×10⁻⁶ cm/s.

Q: And the half-life [14]?
A: The half-life was 5.21 h.

Q: What about the Survival (Plasmodium berghei [15]) of the same compound?
A: The Survival was 16.7 days.

Q: What about the Activity (Plasmodium berghei [16]) of the same compound?
A: Its Activity is 99.1%.

Q: What about the AUC/dose (Rattus norvegicus) of the same compound?
A: Its AUC/dose is 0.95 min.ug/ml/(mg/kg).

Q: What about the Vd [17] of the same compound?
A: The Vd was 7.5 L/kg.

Q: And the Tmax [18]?
A: Its Tmax is 3 h.

Q: What about the hepatic extraction ratio [19] of the same compound?
A: Its hepatic extraction ratio is 0.69.

Q: What about the Activity (Plasmodium berghei [20]) of the same compound?
A: Its Activity is 99.7%.

Q: What about the Papp A→B [21] of the same compound?
A: Its Papp A→B is 0.61 ×10⁻⁶ cm/s.

Q: What about the Activity (Plasmodium berghei [22]) of the same compound?
A: Its Activity is 99%.

Q: What about the Survival (Plasmodium berghei [23]) of the same compound?
A: The Survival was 15 days.

Q: What about the AUC(0-t) at 4 h [24] of the same compound?
A: Its AUC(0-t) at 4 h is 0.367 µM·h.

Q: And the AUC (Mus musculus [25])?
A: Its AUC is 21.058 µM·h.

Q: What about the Cmax [26] of the same compound?
A: The Cmax was 1720 nM.
